From PubChem BioAssay
A selection: hits, their analogues and other compounds. The true share with any hit is near 8.9%.
L major viab – reduces viability of Leishmania major promastigotes | resazurin fluorescence viability | inhibition, % at 10 µM | 200,000 compounds, 9% hits; in the data active = inhibition above about 50%;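 note: promastigotes grown with compound for 44 hours at 28 °C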
MT stabilizer – microtubule stabilization, imaging screen; HeLa tubulin immunostaining HCS, 24 h; share of cells brighter than vehicle mean+2SD; % tubulin-high responders, % at 10 µM; 200,000 compounds, 0.83% hits; AID 2205;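 active = plate Z-score above 3 for both tubulin-high and condensed-nucleus cell shares, with cell loss under 80%, at 10 µM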;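 note: anti alpha tubulin signal scored within the nucleus-defined area of each cell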
Dynein transport – dynein cargo transport inhibition. AID 1381. 220,000 compounds, 0.47% hits. z-score, hits read low. 3617.4 mouse cells, GR-EGFP nuclear translocation imaging; test concentration mostly 20 µM; stimulated with dexamethasone, 1 µM; hits give low values;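 active = plate z-score of nuclear minus cytoplasmic receptor signal below a set negative limit, without overly bright fluorescence or cell loss, cut at about -3.5 in these data, passing the limit was not always enough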;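 note: z-score of nuclear minus cytoplasmic ring GR-EGFP intensity difference per well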
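Buffer or medium: Induction medium lacking tetracycline, stripped serum | Also added: Dexamethasone agonist, 1.0 µM final, for 30 min | Timing: 48 h induction, 1 h compound, 30 min dex at 37 °C | Detection: Formaldehyde fixation, Hoechst nuclear stain, 10x automated fluorescence imaging | Measure: Nuclear versus cytoplasmic GR-EGFP signal, averaged per well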
HSV replic up – increases HSV replication in cells. 220,000 compounds, 0.005% hits. HSV replication augmentation in cells, fold increase. maximum fold increase; in the data active = maximum fold increase above about 1.5; inconclusive = no clear call, values can overlap the other calls; tested in PC3 cells
b-catenin transl – alters nuclear translocation of beta-catenin in HeLa cells | immunofluorescence imaging | nuclear translocation activity, % at 5 µM | 190,000 compounds, 0.3% hits;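 active = nuclear translocation activity above 50% at 5 µM, with a well cell count of 50 or more; inconclusive = wells under 50 cells across six images, flagged as toxic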;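 note: per-cell ratio of nuclear to cytoplasmic median beta-catenin stain intensity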
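System: HeLa cells, endogenous beta-catenin; compound dosing: 5 µM primary single dose, 0.1% DMSO, 0.02–20 µM confirmation series; incubation: 24 h compound exposure at 37°C, 5% CO2; signal: beta-catenin immunofluorescence imaging with DAPI; evaluation: % activation, nuclear-to-cytoplasmic median beta-catenin signal ratio per cell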
Dynein confirm – dynein cargo transport inhibition, confirmation. calls only at 20 µM. 1,000 compounds, 69% hits. 3617.4 GR-EGFP nuclear translocation imaging, dexamethasone-induced. AID 463116. shares compounds with Dynein transport;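 active = inhibition of receptor movement into the nucleus at or above a set limit in both runs, with normal cell brightness and cell count; inconclusive = limit reached in only one run, brightness and count normal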;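 note: dexamethasone at 1 µM final in well for 30 min; nuclear minus cytoplasmic GR-EGFP mean intensity difference in channel 2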
Large screens that a line does not name were inactive (follow-up assays come after a bar, where shown).

Cc1nc(SC2CCOC2=O)c2c(C)c(C)sc2n1 (stereo unspecified)	none
O=c1cc(-c2c(F)c(F)c(F)c(F)c2F)oc2c(F)c(F)c(F)c(F)c12	L major viab 57.9, Dynein transport -8.24 | Dynein confirm active
O=C(Cc1ccc2c(c1)OCCO2)N1CCN(S(=O)(=O)c2cccc(Cl)c2Cl)CC1	none
CCCC(=O)N1CCN(c2ccc(NC(=O)c3ccc([N+](=O)[O-])o3)cc2Cl)CC1	L major viab 101, Dynein transport -4.7 | Dynein confirm active
CC(=O)Nc1sc(/C(C#N)=C\c2cccc(Cl)c2)nc1-c1ccc(C)cc1	none (no result: HSV replic up) | Dynein confirm inactive
O=C(COc1ccc(Cl)cc1Cl)NCc1ccco1	none
CCC(C)(C)c1ccc(OCCCC[n+]2cccc(C)c2C)c(C(C)(C)CC)c1	Dynein transport -5.2 (no result: L major viab, MT stabilizer) | Dynein confirm inactive
CCCNC(=O)c1nnsc1S(=O)c1ccc(Cl)cc1 (stereo unspecified)	L major viab 100, Dynein transport -4.8 | Dynein confirm active
CCc1nc2c(c(=O)[nH]1)C1(CCCC1)Cc1ccccc1-2	none
CN1C(=O)NC(c2ccccc2)(C(F)(F)F)S/C1=C(/C#N)c1nnc(N2CCOCC2)n1-c1ccccc1 (stereo unspecified)	none
Cc1ccc(SC(=O)c2c(C)noc2-c2cc(C)on2)cc1	Dynein transport -5.1 (no result: L major viab, MT stabilizer) | Dynein confirm active
O=C(Nc1ccccc1Cl)N1CCN(c2ccc3nnc(-c4ccc(F)cc4)n3n2)CC1	none (no result: HSV replic up)
N#C/C(=C\c1ccccc1)C(=O)N(c1ccccn1)C1CCCCC1	Dynein transport -3.9 | Dynein confirm inactive
Cc1cc(NC(=O)c2coc(=O)c(Br)c2)ccc1C(C)C	Dynein transport -5.4 (no result: L major viab, MT stabilizer) | Dynein confirm active
O=C1OCc2ccc(NC(=O)c3sccc3Cl)cc21	none (no result: L major viab, MT stabilizer)
Nn1c(SCC(=O)NCCC2=CCCCC2)nnc1C(F)(F)F	none
O=C(c1ccccc1)N1CCCC(c2nc3c(nnn3Cc3ccccc3)c(=O)[nH]2)C1 (stereo unspecified)	none
COC(=O)[C@@]1(Cc2ccc(F)cc2)[C@H]2c3cc(C(=O)N(C)C)n(Cc4ccc(OC)c(OC)c4)c3C[C@H]2CN1C(=O)c1ccccc1	none (no result: b-catenin transl)
CC(C)(C)C(=O)/C(=C/c1ccncc1)n1cncn1	L major viab 100, Dynein transport -5.1 | Dynein confirm active
COc1cc(/C=C/[N+](=O)[O-])ccc1OCc1cccc(C(=O)O)c1	Dynein transport -3.6 | Dynein confirm active
Nc1ccc(N2CCCCCC2)cc1	L major viab 100.2, Dynein transport -4.28 | Dynein confirm inconclusive
O=C(CSC1=Nc2ccccc2C2CC=NN12)Nc1ccc2c(c1)OCO2 (stereo unspecified)	L major viab 55, Dynein transport -3.7 | Dynein confirm active
COc1cc(OC)cc(C(=O)NC(=S)Nc2cccnc2)c1	none
CN1CCN(Cc2nc3ccccc3c(=O)n2Cc2nc(-c3ccc([N+](=O)[O-])cc3)cs2)CC1	L major viab 100, Dynein transport -3.7 | Dynein confirm inactive
O=C(O)c1ccc(Oc2cccc([N+](=O)[O-])c2)cc1C(=O)O	none
S=C1NCN(Cc2cccnc2)CN1Cc1ccccc1	none (no result: L major viab, MT stabilizer)
COc1ccc(-c2cc(C(F)(F)F)nc(S(=O)(=O)CCCC(=O)Nc3cccnc3Cl)n2)cc1OC	L major viab 82, Dynein transport -5.1 | Dynein confirm active
CC1(C)CC(=O)C2=C(C1)Oc1nc3ccccc3cc1C2C(C#N)C#N (stereo unspecified)	L major viab 100, Dynein transport -4.4 | Dynein confirm active
O=C(Nc1ccccc1)C1=C(O)CC(c2ccoc2)CC1=Nc1ccccc1 (stereo unspecified)	Dynein transport -4.2 | Dynein confirm inactive
O=C(CNC(=S)NC(=O)c1ccccc1)c1ccccc1	none
CCCCn1c(CCC)nc([N+](=O)[O-])c1Sc1ccc(Cl)cn1	L major viab 75, Dynein transport -3.6 (no result: b-catenin transl) | Dynein confirm active
CCOC(=O)c1cc(C)n(-c2ccc(Cl)cc2)c1C	none (no result: L major viab, MT stabilizer)
Cc1cc(NC(=O)CSc2nc(-c3cccs3)cc(C(F)(F)F)n2)no1	none
Cn1cnc([N+](=O)[O-])c1S(=O)(=O)c1ccc(Cl)cc1	Dynein transport -4.22 (no result: b-catenin transl) | Dynein confirm active
O=C1C(Cl)=C(NCCN2CCCCC2)C(=O)c2ccccc21	L major viab 99.3, Dynein transport -4.2 | Dynein confirm active
Cc1c(C)c2ccc(Oc3ccc([N+](=O)[O-])cc3C(F)(F)F)c(C)c2oc1=O	none (no result: HSV replic up)
COc1ccc(/C=C\c2nc(=O)c3ccccc3o2)cc1	L major viab 84.2, Dynein transport -3.59 | Dynein confirm active
O=C(Nc1ccc(N2CCOCC2)c(Cl)c1)c1ccc([N+](=O)[O-])o1	L major viab 100, Dynein transport -4.5 | Dynein confirm active
N#CC(C#N)=C1C=C2C=C(N3CCCCC3)CCC2CC1 (stereo unspecified)	Dynein transport -7.32, HSV replic up inconclusive | Dynein confirm active
COC(=O)C(=C/C(C)=C/c1cccnc1)C(=O)OC	L major viab 70.9, Dynein transport -5.94 | Dynein confirm active
COc1cc2ccc(=O)oc2c(O)c1OCC=C(C)C	none
COC(=O)c1cn(Cc2cccc(C)c2)nn1	none
O=C(Nc1ccc(N2CCOCC2)c(Cl)c1)c1c(F)c(F)c(F)c(F)c1F	none (no result: b-catenin transl)
COCCCNc1nc2c(-c3ccc(Cl)cc3)nnn2c2ccccc12	Dynein transport -4.19 (no result: HSV replic up) | Dynein confirm inactive
CCCNC(=O)c1nnsc1S(=O)(=O)c1ccc(Cl)cc1	Dynein transport -4.2 | Dynein confirm active
CCC1Oc2ccc(C)cc2N(CC(=O)N(Cc2cccnc2)Cc2ccc(C)o2)C1=O (stereo unspecified)	L major viab 100, Dynein transport -3.7 | Dynein confirm inconclusive
O=C(Nc1cccc(Cl)c1)N(CCCN1CCOCC1)Cc1ccccc1F	none (no result: b-catenin transl)
CC(C)CCn1c(=O)c2ccccc2n2c(CCl)nnc12	L major viab 93.5, Dynein transport -4.48 | Dynein confirm active
CC(C)c1nc(N2CCOCC2)c(C#N)c2c1CCCC2	none (no result: b-catenin transl)
Cc1cc(NC(=O)CCCS(=O)(=O)c2nc(-c3cccs3)cc(C(F)(F)F)n2)no1	Dynein transport -4.8 | Dynein confirm inconclusive
COC(=O)c1ccc(C(=O)OC)c(-n2c(=O)c3ccccc3c3ccccc3c2=O)c1	Dynein transport -5.1 | Dynein confirm active
O=C(Nc1ccccc1)NC1(C(=O)NCc2ccco2)CCCCC1	none
COc1ccc(CN2CCC(C(=O)N(C)CCc3ccc(OC)c(OC)c3)CC2)c(OC)c1	none
O=C(CN1CCN(S(=O)(=O)c2ccccc2[N+](=O)[O-])CC1)NC(=O)NCc1ccco1	Dynein transport -3.63 | Dynein confirm inactive
COc1ccccc1NC(=S)NC1CCCCCCCCCCC1	none (no result: L major viab, MT stabilizer)
O=C(Nc1ccc(Cl)cc1)c1cnc(-c2ccccc2)nc1-c1ccccc1	none
